Reference: the EternaBench riboswitch data

System: MS2 coat protein
Experiment: apparent Kd, MS2 coat protein; higher = weaker binding; RNA-MaP array; FMN 200 µM where present
Procedure, shortened: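 The apparent Kd is the median of filtered binding-curve fits, one per cluster, to green signal normalised to red-channel RNA signal and control-cluster median Fmax. The clusters were on Illumina sequencing chips, and stalled E. coli RNA polymerase had transcribed the designs on them. Titration used SNAP-549-labelled MS2 coat protein from 0.7 or 1.5 nM, doubling to 3 µM, without and then with constant ligand, in 100 mM Tris-HCl pH 7.5, 80 mM KCl, 4 mM MgCl2, BSA, DTT, yeast tRNA and Tween-20.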

[1] = designed as: OFF switch for flavin mononucleotide, no ligand
[2] = ligand present: flavin mononucleotide, designed as: OFF switch for flavin mononucleotide
[3] = designed as: ON switch for flavin mononucleotide, no ligand
[4] = ligand present: flavin mononucleotide, designed as: ON switch for flavin mononucleotide

| Sequence | apparent Kd [1] [nM] | apparent Kd [2] [nM] | apparent Kd [3] [nM] | apparent Kd [4] [nM] |
| --- | --- | --- | --- | --- |
| AAGGAUAGAGGAUAUACAUAGAUACAGAUUCAUGUAGACCUACAUGAGGAUCACCCAUGUAGAAGGCUAUCCUA | 19.2 | 113 | – | – |
| GGGACUCUAGAAGAGCUGUCGACAUAGGAUAUGAUGUGCGACAUGAGGAUCACCCAUGUAACGAAUUAGAAGGGUGUAGGCAUG | – | – | 228 | 114 |
| AAUAUGUUGCAGAAGGCCAUGUUGUGGUAGUACCUCAUGACAUGAGGAUCACCCAUGUCUGUGAUGGAGGAUAUGCAAUAUAUU | 8.87 | 14.8 | – | – |
| CCAAUGUAAGGAUAUGACAAUGGUAUCUUCGGAUACCAUUGUCAGAAGGUACAUGAGGAUCACCCAUGUACAAA | 14.3 | 16.6 | – | – |
| AAGCGAGGGACAGGAUAUGCGGCGAAACUCGCCGCAGAAGGGUCGACAUGAGGAUCACCCAUGUCCUUACGCUCCAAGUAAAGG | – | – | 216 | 436 |
| GUGGUCAGACAUGAGGAUCACCCAUGUGGAAUAAAUAAGGAGAAGGAUAUGCAAUAUAGGAUAUAGCAGAAGGUUUGGUUGGUG | – | – | 95.8 | 111 |
| UGGUACAUGGGAGGAUAUGGGACAUGAGGAUCACCCAUGUGAAAAUUAAAUAUGCCGAGAGGCAACUAGAAGGCCCAUGUACCU | – | – | 29.9 | 14.9 |
| UGCGUGUUAGGAUAUCCGCCAAAGACCGACGGUGGAACGCAGGAGAAGGAACAUGAGGAUCACCCAUGUGGGAA | 88.1 | 34.3 | – | – |
| AGAACAUGAGGAUCACCCAUGUAAAGGUCGGUCAAUAAGGGUGAGGAUAUGCUUAAAAUAAGGUAGCAGAAGGUACUUGGUGCA | – | – | 398 | 508 |
| GCGAUUUUUAGAUUUUAAUAAUUUACAGAAGGUGAUAUACUUACAUGAGGAUCACCCAUGUUAUUCAAGGAUAUGUAGAUACUC | – | – | 308 | 31 |
| AAUAAACUCACAGGAUAUAGCAUCGUCGUUGCGAACUUAGCGACGACGAUGCUAGAAGGGUGUAUACAUGAGGAUCACCCAUGU | – | – | 23 | 11.2 |
| GCCUUAUCCGUCAGGAUAUACAUUUUUUAGUUGUUGUAGAAGGGACAUGAGGAUCACCCAUGUACAUUACAUUG | 21.1 | 21.8 | – | – |
| GGAUAUGACAGAGGAUAUACGUGCUAGAGAUACUAGCAAAAUUUCCUCACAUGAGGAUCACCCAUGUAGAAGGCUGUCCUAUCG | 16.3 | 275 | – | – |
| ACAUGAGGAUCACCCAUGUUGAAUUAGGAUAUUUGACUGCACAUGAGGUUCACCCAUGUUCUACCGGAGAAGGGAUUAAUAAUU | – | – | 129 | 132 |
| GGAUAGGACAGAGGAUAUUCGUGCUAGAGAUACUAGCAAAAUUUCCUCACAUGAGGAUCACCCAUGUAGAAGGCUGUCCUAUCG | 5.37 | 10.3 | – | – |
| CAGCAAAAGUAGAAGGCAGUACUGAUUCAGUACUGAGGAUAUACAUGAGGAUCACCCAUGUCUUCCAGCUGAAUAAUAAAAUAA | 6.14 | 45.5 | – | – |
| GCUGCAAAUGAGAAGGCGAUCAUGAAACAUGAUCGAGGAUAUCAUGUUUACAUGAGGAUCACCCAUGUAUGGGUAUAUUGCAGC | – | – | 707 | 14.3 |
| CCGAUGAUAGGACAGGAUAUGACUGUCGUCACAUGAGGAUCACCCAUGUCCCGGCAAUGCCACCGUUAGAAGGGUCCCAUCUCGG | – | – | 19.1 | 16.3 |
| UGUGUCAUCGAGAAGGCCUCAACAUGAGGAUCACCCAUGUUGUAAUAUGGGAGGAUAUCGAUGAUACAGCUACGUUUCGUAGCU | – | – | 19.2 | 5.78 |
| AUACAUGAGGAUCACCCAUGUCAGCGGCAGUGCUGCAGAUCAAGAAGGGAUCCCGUGGGCCGGGAUCAGGAUAUUGAUCCUGCA | – | – | 105 | 18.6 |
| CGAAGUCCGUAGAAGGGUGACAUGAGGAUCACCCAUGUGCGAGCCGAGGGAGUCAGCGGCUCGCCACAGGAUAUACGGAUCACG | – | – | 17.1 | 61.8 |
| UACCGCCGCACGGACGCGUUGAGUCAGGAUAUACAUGAGGAUCACCCAUGUGAAGGCCGGCUCAUGUAGAAGGGACAAGCGUUG | 6.2 | 7.14 | – | – |
| AUAAUUUUAUAAUUCUAUUUAUUCAGAAGGCAUAACAUGAGGAUCACCCAUGUAAAUUAAUGUUAUGAGGAUAUGAUUUGGUUA | 18.6 | 130 | – | – |
| AAUAUGAGCUGGUAUAAAUCCGAAACAUGAGGAUCACCCAUGUAGGAUAUCAGCACGAUAAGUGCUGAGAAGGACAUCCAGCUC | 15.2 | 16.2 | – | – |
| GUCUUUUUACAGAAGGUGUUUAACAUGAGGAUCACCCAUGUAUAUAUGGUUAAAUUUGAUAAUAACAAGGAUAUGUACUAAUCA | – | – | 53.4 | 46.4 |
| UCUGCCGCCGUGAGGAUAUGCCCAAACAAAAGCGGGCAGAAGGCACAUGAGGAUCACCCAUGUCCCGCGGUUUU | 18.5 | 37 | – | – |
| GUGGUGGGUUGAGGAUAUUGGUUGUUGUUGUCCCACAUGAGGAUCACCCAUGUGGGUUGUGGUUUUGAGAAGGUUGGUUGCCGG | – | – | 18.8 | 16.6 |
| CGCUAAGAGAACUAUUCGAGAAGACAUGAGGAUCACCCAUGUAGAAGGACAACGGAAUAAACGUUGUAGGAUAUACACUUAGCG | 9.36 | 8.97 | – | – |

| Sequence | apparent Kd [1] [nM] | apparent Kd [2] [nM] | apparent Kd [3] [nM] | apparent Kd [4] [nM] |
| --- | --- | --- | --- | --- |
| UUUUUUUUUAGAGGAUAUAUUGUGUGUUAUAUAAUAGAAGGCUAAACAUGUGACAUACACAUGAGGAUCACCCAUGUUUUGUUU | – | – | 31.6 | 27 |
| CGACACCAGACAGGAUAUGCUGGACUUUGUCCAGCAGAAGGGUCUAAACAUGAGGAUCACCCAUGUAUGGUGUCGAAAUUUAAU | – | – | 51.1 | 8.06 |
| CGCACUUAGCGAGGAUAUGUUAAACAUGAGGAUCACCCAUGUGAUUUAGUAUCAAUUUUAGUGAAACAGAAGGCGCUUAGUGCG | 17.6 | 14.9 | – | – |
| UAAGAGUGAGGAUAUUCGUAGUACACGGAGACGUGUAUUACGGAGAAGGCACAUGAGGAUCACCCAUGUUCCUU | 15.6 | 48.5 | – | – |
| AACGUGUGAGGAUAUGCCGUGCCCUUCCGGAAGGAGCGGGUGCAGAAGGCACAUGAGGAUCACCCAUGUCGGCA | 33.9 | 49.8 | – | – |
| GAGUAGAUCCGAGGAUAUACAAUCCGGAAACGGUACAUGAGGAUCACCCAUGUAGAAGGCGGAUCUACAGGUACUAAAGUACCG | 5.99 | 9.24 | – | – |
| GAGCGGGAAACAUGAGGAUCACCCAUGUAAAAAAUCCUCAAGUAGGAUAUGCGAAAAAAAAAAAAGCAGAAGGGCUACCCGGUC | 58.3 | 72.7 | – | – |
| UGCUAGGACCUAGGAUAUCCUGGGUUGGUGGUGCUUGAUGACCGGACAUGAGGAUCACCCAUGUAGGAGAAGGAGGUUGUUAAG | 61.2 | 100 | – | – |
| GCUCAUAUCACAGGAUAUGGCCAGCAAAUUUGGCCAGAAGGGUGAUUCAUAUUAAAAUCACAUGAGGAUCACCCAUGUACGGCA | – | – | 166 | 321 |
| AAGAAGUGAGGAUAUGUCUGUGCGAAAAAAAAAAAGUGCAGACAGAAGGCACAUGAGGAUCACCCAUGUCAAAA | 25.6 | 37.1 | – | – |
| CACUGCAUGUAAGGAUAUCGACUGGAAUACAGUCGAGAAGGUACAUGAGGAUCACCCAUGUAAGCAGUGAAUAAUAAUAAUAAU | 12.1 | 23.4 | – | – |
| AACACAACAUGAAACAUGAGGAUCACCCAUGUUGUUUGUAAUCAGGAUAUGAUUUUAAUAAUGAAUUAGAAGGGAUAUGGAUUU | – | – | 28.9 | 36.9 |
| GGUUGUCAUCGUCAUCCUUUCGGUACAUGAGGAUCACCCAUGUAGGAUAUGCUGCAUUCGAUGUGGCAGAAGGGCGUGUGUGUU | 23.5 | 41 | – | – |
| CUGAGGUCAGGAUAUGCAUGGCGGGACUUGCGUCGUGGCGUGGAGAAGGGACAUGAGGAUCACCCAUGUGGAGG | 117 | 99.8 | – | – |
| UUAUGUAUUGUAGGAUAUCAUAAGUUAUGUAUUAUAAUUGAAAUUUUGUUAUGAGAAGGACAUAUACAUGAGGAUCACCCAUGU | 16.6 | 14 | – | – |
| GUGGUCAGACAUGAGGAUCACCCAUGUGGAAUAAAUAACAACUAGGAUAUAUAAUAUAGGAUAUAAUAGAAGGAGUGAUUGGUG | – | – | 141 | 188 |
| CCUACAUAUUUUAAGUAUGAUUAACUAGAAGGUAGAUACAUGAGGAUCACCCAUGUUUAGAGAUCUAAGGAUAUAGUAUGUAGC | – | – | 13.3 | 9.45 |
| AACAAUCUAUCUGAGGAUAUUAUGAAAUAAACAUGAGGAUCACCCAUGUGCAGGAAAACUGCAUAUGAGAAGGCAGAUAGAUUGA | – | – | 428 | 18.5 |
| AAAUAGUUAGGAUAUACAUGAGGAUCACCCAUGUGGACUGAUGGCGCUUGAUUCAGUGGUAGAAGGGACUCAAA | 45.9 | 69.2 | – | – |
| AUUUCGUCAGGAUAUCCUAGUAAUUGUUUCAUAUUUACGAUGGAGAAGGGACAUGAGGAUCACCCAUGUUGGUC | 55.8 | 169 | – | – |
| GAAAUAAUGUAAGGAUAUACAUGAGGAUUUCUCGUAGAAGGUACAAGACAUGAGGAUCACCCAUGUGUCGCUCCGUAGAGCGUA | – | – | 308 | 299 |
| GAAGAGACAGGAUAUACAUGAGGAUCACCCAUGUGAGUAUGUUGGAGGCGGAGGAGGUGUAGAAGGGUCAAAGA | 24.3 | 26.1 | – | – |
| UGUAUGGACAGAGGAUAUACGUGCUAGAGAUACUAGCUACAAAUCCUUACAUGAGGAUCACCCAUGUAGAAGGCUGUCCAUACU | 19.1 | 39.4 | – | – |
| CGGUGCUGAGGAUAUACAUGAGGAUCACCCAUGUGUGCCAGCUAGCUGACUGGCACUUGUAGAAGGCAGUACUG | 12.7 | 24.2 | – | – |
| UGAGUGCGUGUUAGGAUAUGGUUUGGUGUUUCGGGCUAGAAGGGACAUGAGGAUCACCCAUGUAAUUGGCGGGU | 253 | 250 | – | – |
| UCCUUUAAUACAGGAUAUGUUAUUAUACAGUUGUUUGCUUAUUACUUUAUAACAGAAGGGUAGAACAUGAGGAUCACCCAUGUA | – | – | 76 | 50 |
| UAAAUAAUGUAAGGAUAUACAUGAGGAAUUCUCGUAGAAGGUACAUGACAUGAGGAUCACCCAUGUAUCGCUCAGUAGAGCGUA | – | – | 152 | 311 |
